The text below walks through data of ChEMBL document CHEMBL4371044, “Celastrol Promotes Weight Loss in Diet-Induced Obesity by Inhibiting the Protein Tyrosine Phosphatases PTP1B and TCPTP in the Hypothalamus” (J Med Chem, 2018).

The test system of assay [1] is Mus musculus. As to the kind of experiment: Antiobesity activity in high fat diet-induced obese Ptpn1fl/fl null C57BL/6 mouse assessed as hypophagia at 100 ug/kg, ip for 10 consecutive days. It is filed as functional, organism-based.
The target of assay [2] is T1, Tyrosine-protein phosphatase non-receptor type 1 (Homo sapiens, UniProt P18031).
T1 sequence (P18031 whole entry): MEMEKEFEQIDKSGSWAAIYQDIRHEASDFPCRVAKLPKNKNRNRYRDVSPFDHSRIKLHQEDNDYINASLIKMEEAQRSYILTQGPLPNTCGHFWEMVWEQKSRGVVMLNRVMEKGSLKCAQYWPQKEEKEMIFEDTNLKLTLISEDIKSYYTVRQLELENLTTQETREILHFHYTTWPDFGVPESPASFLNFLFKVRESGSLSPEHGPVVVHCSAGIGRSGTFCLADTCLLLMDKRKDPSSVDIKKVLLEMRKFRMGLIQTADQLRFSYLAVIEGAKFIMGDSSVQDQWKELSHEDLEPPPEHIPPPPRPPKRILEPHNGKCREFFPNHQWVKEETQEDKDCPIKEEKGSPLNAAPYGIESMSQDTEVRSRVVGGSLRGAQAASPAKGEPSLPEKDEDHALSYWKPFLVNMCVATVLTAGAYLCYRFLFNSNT
Briefly: Inhibition of human N-terminal His6-tagged PTP1B catalytic domain (1 to 393 residues) expressed in Escherichia coli strain Rosetta2 (DE3) using DiFMUP as substrate preincubated for 10 mins followed by substrate addition and measured after 10 mins by fluorescence assay. Put shortly: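 Tag-cleaved, SEC-purified enzyme at 1 nM, preincubated 10 min with compound at 15 concentrations from 0–500 μM (5% DMSO final) in 25 mM Bis-Tris propane pH 7.5, 50 mM NaCl, 2 mM EDTA. DiFMUP added at each construct's Km (10, 7, 10, 9 μM for PTP1B1−298, PTP1B1−393, TCPTP1−296, TCPTP1−336). Read ex 358/em 455 nm continuously 10 min at 37 °C; triplicate; log(inhibitor)-response fit.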

Assay [3] concerns the target T2, Tyrosine-protein phosphatase non-receptor type 1 (Homo sapiens) (UniProt P18031).
T2 sequence (whole entry): T1 sequence (P18031 whole entry)
Briefly: Reversible inhibition of human N-terminal His6-tagged PTP1B catalytic domain (1 to 298 residues) expressed in Escherichia coli strain Rosetta2 (DE3) at 10 times IC50 using DiFMUP as substrate preincubated for 30 mins followed by 100 fold compound dilution and substrate addition measured for 60 mins fluorescence assay.

In assay [4] the target is T2, Tyrosine-protein phosphatase non-receptor type 1 (Homo sapiens). As to the kind of experiment: Binding affinity to human N-terminal His6-tagged PTP1B catalytic domain (1 to 298 residues) expressed in Escherichia coli strain Rosetta2 (DE3) assessed as association half life using DiFMUP as substrate preincubated for 10 mins followed by substrate addition measured for 10 mins fluorescence assay.

In assay [5] the target is T3, Tyrosine-protein phosphatase non-receptor type 2 (Homo sapiens) (UniProt P17706).
T3 sequence (whole entry): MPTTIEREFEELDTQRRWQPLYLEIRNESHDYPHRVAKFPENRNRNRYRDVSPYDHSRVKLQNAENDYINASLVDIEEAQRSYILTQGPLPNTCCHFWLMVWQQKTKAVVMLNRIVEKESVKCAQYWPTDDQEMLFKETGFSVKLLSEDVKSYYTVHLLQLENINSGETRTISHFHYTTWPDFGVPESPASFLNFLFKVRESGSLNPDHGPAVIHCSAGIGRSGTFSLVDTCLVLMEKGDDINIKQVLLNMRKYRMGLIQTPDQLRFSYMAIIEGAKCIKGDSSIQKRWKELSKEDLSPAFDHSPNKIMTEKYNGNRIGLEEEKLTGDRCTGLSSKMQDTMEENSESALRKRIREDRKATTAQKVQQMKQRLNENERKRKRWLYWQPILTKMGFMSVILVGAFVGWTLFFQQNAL
As to the kind of experiment: Inhibition of human N-terminal His6-tagged TCPTP catalytic domain (1 to 336 residues) expressed in Escherichia coli strain Rosetta2 (DE3) using DiFMUP as substrate preincubated for 10 mins followed by substrate addition and measured after 10 mins in presence of 0.05% Tween20 by fluorescence assay. Put shortly:
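DiFMUP IC50 assay (1 nM enzyme, 10 min preincubation, substrate at Km, 37 °C, ex 358/em 455 nm), repeated as an aggregation check under three altered conditions: 10-fold enzyme (10 nM), 0.05% Tween 20, or 0.1 mg/mL BSA in buffer.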

Assay [6] concerns the target Tyrosine-protein phosphatase non-receptor type 6 (Homo sapiens, UniProt P29350). Briefly: Inhibition of human SHP1 (245 to 521 residues) expressed in Escherichia coli strain BL21(DE3) using DiFMUP as substrate preincubated for 10 mins followed by substrate addition and measured after 10 mins by fluorescence assay. In outline: (§1)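 Selectivity panel on enzymes expressed in E. coli BL21(DE3), purified by nickel affinity then size exclusion. DiFMUP fluorescence assay run as for PTP1B/TCPTP, with per-enzyme conditions in a supplementary table; nonlinear regression for IC50; three independent experiments.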

Assay [7] addresses T4, Tyrosine-protein phosphatase non-receptor type 11 (Homo sapiens, UniProt Q06124).
T4 sequence (Q06124 whole entry): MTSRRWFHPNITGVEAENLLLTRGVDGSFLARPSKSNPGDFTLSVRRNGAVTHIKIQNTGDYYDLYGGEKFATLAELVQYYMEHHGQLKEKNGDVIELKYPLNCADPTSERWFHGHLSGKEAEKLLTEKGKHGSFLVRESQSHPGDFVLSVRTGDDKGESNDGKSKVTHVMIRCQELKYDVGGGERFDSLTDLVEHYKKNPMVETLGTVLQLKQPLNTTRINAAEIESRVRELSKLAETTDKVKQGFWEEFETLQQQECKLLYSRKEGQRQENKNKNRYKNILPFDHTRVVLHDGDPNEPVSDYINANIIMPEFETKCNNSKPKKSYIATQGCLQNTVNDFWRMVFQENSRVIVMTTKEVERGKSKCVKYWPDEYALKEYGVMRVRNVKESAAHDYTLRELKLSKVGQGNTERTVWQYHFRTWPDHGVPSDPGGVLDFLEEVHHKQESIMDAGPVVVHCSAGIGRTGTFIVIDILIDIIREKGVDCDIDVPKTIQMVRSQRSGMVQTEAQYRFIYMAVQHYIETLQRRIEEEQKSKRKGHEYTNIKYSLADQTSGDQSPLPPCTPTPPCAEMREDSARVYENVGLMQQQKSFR
As to the kind of experiment: Inhibition of human SHP2 (246 to 527 residues) expressed in Escherichia coli strain BL21(DE3) using DiFMUP as substrate preincubated for 10 mins followed by substrate addition and measured after 10 mins by fluorescence assay. In outline:
as §1

A short description of assay [8]: Inhibition of mouse LMPTP-A (1 to 158 residues) expressed in Escherichia coli strain BL21(DE3) using DiFMUP as substrate preincubated for 10 mins followed by substrate addition and measured after 10 mins by fluorescence assay. Put shortly: as §1
Assay [9] addresses T2, Tyrosine-protein phosphatase non-receptor type 1 (Homo sapiens). As to the kind of experiment: Covalent binding to human N-terminal His6-tagged PTP1B catalytic domain (1 to 298 residues) expressed in Escherichia coli strain Rosetta2 (DE3) by mass spectrometry. Put shortly: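 PTP1B at 2 mg/mL incubated 30 min with or without compound (1:5, 2% DMSO) in 50 mM Tris-HCl pH 7.5, 75 mM NaCl; C4 ZipTip cleanup; MALDI-TOF in CHCA matrix.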

Molecules are shown by their SMILES. Active and inactive are the calls of the source. The calls are words filed in the database; no cut-off is given here.

Chain of Tyrosine-protein phosphatase non-receptor type 6 (P29350 whole entry, the tested form may be a part): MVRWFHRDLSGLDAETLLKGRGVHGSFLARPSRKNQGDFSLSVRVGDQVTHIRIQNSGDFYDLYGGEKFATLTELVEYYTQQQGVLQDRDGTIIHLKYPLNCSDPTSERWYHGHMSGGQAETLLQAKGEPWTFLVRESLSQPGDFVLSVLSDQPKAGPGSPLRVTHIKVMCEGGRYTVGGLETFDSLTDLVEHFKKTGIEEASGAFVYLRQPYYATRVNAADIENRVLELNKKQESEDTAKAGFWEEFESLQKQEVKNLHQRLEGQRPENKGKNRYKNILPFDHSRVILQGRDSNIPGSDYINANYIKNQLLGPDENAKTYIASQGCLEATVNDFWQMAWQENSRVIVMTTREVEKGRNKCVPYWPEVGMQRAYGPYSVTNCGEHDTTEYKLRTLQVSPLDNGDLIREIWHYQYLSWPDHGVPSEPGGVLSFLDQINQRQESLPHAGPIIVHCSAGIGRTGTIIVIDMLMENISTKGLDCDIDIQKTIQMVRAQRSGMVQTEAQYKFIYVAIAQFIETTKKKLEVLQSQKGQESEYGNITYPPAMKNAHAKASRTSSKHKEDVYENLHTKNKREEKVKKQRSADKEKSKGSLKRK

In general, IC50 refers to the midpoint of a concentration-inhibition curve. A low value points to inhibition by little substance. In the case of `CC1=C(O)C(=O)C=C2C1=CC=C1[C@@]2(C)CC[C@@]2(C)[C@@H]3C[C@](C)(C(=O)O)CC[C@]3(C)CC[C@]12C` [CELASTROL], the outcome in assay [1] was Active. Moreover, the IC50 in [2] was 2.1 µM; in assay [6], 3.1 µM; in [7], 4.1 µM; in [8], 95.3 µM. Further, the inhibition entry in [3] and in assay [5] was “Active” each time. Further, in assay [4], the T1/2 was 31.9 min. Besides, the result in [9] was inactive.
